Hits are enriched below; roughly 4.8% of the tested compounds scored in any of these assays.
Mdm2 MdmX PPI – inhibitors of human Mdm2-MdmX association, primary screen, cell-based, luminescence, split luciferase, SaOS-2, uHTS; 330,000 tested, 3% active; Protein Mdm4 (Homo sapiens) + E3 ubiquitin-protein ligase Mdm2 (Homo sapiens), …; inhibition, % at 8 µM; SaOS-2 split-luciferase Mdm2/MdmX complementation; AID 485346, 2010;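 active means inhibition of at least 50% at 8 µM in the primary screen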
Target sequence (O15151 whole entry, looked up): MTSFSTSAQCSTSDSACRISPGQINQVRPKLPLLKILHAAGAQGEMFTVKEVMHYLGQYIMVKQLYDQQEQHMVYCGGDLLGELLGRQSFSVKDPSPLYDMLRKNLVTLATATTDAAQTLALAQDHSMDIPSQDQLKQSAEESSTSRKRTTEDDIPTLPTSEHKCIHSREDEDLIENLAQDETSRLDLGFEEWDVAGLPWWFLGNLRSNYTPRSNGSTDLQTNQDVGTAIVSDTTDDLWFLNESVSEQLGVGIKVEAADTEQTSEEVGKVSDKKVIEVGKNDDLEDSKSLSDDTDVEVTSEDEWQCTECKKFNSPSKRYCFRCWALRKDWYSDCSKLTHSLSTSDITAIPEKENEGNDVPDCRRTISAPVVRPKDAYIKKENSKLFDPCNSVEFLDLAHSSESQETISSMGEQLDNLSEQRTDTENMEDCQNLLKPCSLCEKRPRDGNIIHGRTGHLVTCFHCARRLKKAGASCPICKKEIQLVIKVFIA
Target sequence (Q00987 whole entry, looked up): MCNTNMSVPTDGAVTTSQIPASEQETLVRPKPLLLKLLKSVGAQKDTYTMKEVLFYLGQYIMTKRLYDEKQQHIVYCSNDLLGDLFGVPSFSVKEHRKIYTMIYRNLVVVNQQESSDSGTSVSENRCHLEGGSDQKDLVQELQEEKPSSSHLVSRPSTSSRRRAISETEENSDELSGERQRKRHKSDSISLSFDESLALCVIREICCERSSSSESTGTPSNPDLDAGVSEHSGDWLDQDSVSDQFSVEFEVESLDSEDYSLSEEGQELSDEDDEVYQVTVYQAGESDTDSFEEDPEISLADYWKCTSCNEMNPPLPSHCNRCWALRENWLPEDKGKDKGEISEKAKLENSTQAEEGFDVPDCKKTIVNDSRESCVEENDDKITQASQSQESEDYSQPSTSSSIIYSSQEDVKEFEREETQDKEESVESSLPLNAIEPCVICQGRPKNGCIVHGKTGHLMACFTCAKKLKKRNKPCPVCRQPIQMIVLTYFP
CHOP UPR activ – activators of apoptotic CHOP UPR arm, primary screen, cell-based, CHO-CHOP luciferase reporter, luminescence, uHTS; activation, % at 10 µM; 330,000 tested, 0.34% active; UPR activation; percent of tunicamycin response over DMSO baseline;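 active means at 10 µM dose, activation of 40% or more, normalized to positive control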;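 further: 100% = tunicamycin at 10 µg/mL and 0% = DMSO alone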
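System: CHO-CHOP luciferase reporter cell line | Buffer or medium: F12 medium containing 10% fetal bovine serum | Doses: One dose, 10 µM in 0.5% DMSO | Times: 6 h compound exposure at 37 °C after overnight seeding | Signal: Luciferase luminescence | Read-out: % activation vs tunicamycin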
XBP1 UPR activ – activators of adaptive XBP1 UPR arm, primary screen, cell-based, CHO-XBP1 luciferase reporter, luminescence, uHTS. IRE1-XBP1 UPR activation; percent of tunicamycin response, DMSO as zero. activation, % at 20 µM. 330,000 tested, 0.33% active. AID 463104, 2010;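 active means versus positive control, 20 µM dose yields 30% or more activation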;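 further: 100% = tunicamycin at 10 µg/mL and 0% = DMSO only wells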
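Assay system: IRE1-XBP1 luciferase reporter CHO line. Input: 1000 cells/well. Buffer or medium: F12 with 10% serum. Doses: 20 µM, 1% DMSO. Times: overnight seeding at 37 °C, 6 h compound treatment at 37 °C. Technique: Steady-Glo luciferase glow luminescence, 10 min after reagent addition.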
SKKanGAS inh – S. pyogenes SKKanGAS growth inhibitors in kanamycin, primary screen, streptokinase expression inhibitor project, SKKanGAS strain, BacTiter-Glo luminescence; 6 h; inhibition, % at 7.5 µM; 300,000 tested, 1.3% active; AID 1662, 2009;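 active means mean replicate score, as percent of positive control median, at least 50; inconclusive means mean below 50 but one replicate at or above 50; inactive means mean and every replicate below 50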;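 further: strain carries kanamycin resistance gene driven by streptokinase promoter and grows in 40 µg/ml kanamycin; loss of luminescence reflects streptokinase promoter inhibition or plain growth inhibition; 0% = median of DMSO wells and 100% = positive control at its reference dose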
CSC inhib – cancer stem cell viability inhibitors, primary screen, luminescence; inhibition, % at 7.5 µM; cancer stem cell-like cells viability; 300,000 tested, 1.1% active; in the data active means inhibition above about 75%; inconclusive means no clear call, values can overlap the other calls; tested in HMLE shEcad cells
Beta cell apopt – inhibitors of cytokine-induced beta cell apoptosis, primary screen, luminescence. 300,000 tested, 0.8% active. protection from apoptosis, % (concentration not given with the values). INS-1E cytokine-induced death, ATP luminescence, 48 h; percent of positive-control rescue, neutral wells zero. AID 435005, 2010;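 active means Every replicate reaches about 75%, or at least half do and their mean reaches it too, limit read from the data; inconclusive means At least half of replicates reach the limit but their mean does not; inactive means Under half of replicates reach the limit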;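 further: 0% = cytokine-treated negative control wells and 100% = positive control rescue; higher means more ATP so stronger rescue from cytokine killing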
Mdm2 MdmX conf – Mdm2-MdmX complex disruptors, retested hits, confirmation, luminescence, single concentration | inhibition, % at 8 µM | 10,000 tested, 55% active | shares compounds with Mdm2 MdmX PPI | AID 489028, 2010 | Mdm2-MdmX binding, luminescent assay; in the data active means inhibition above about 40%
Full FLuc ctr – full-length luciferase signal inhibition, confirmation, counter-screen for Mdm2/MdmX interaction inhibitor project, cell-based, single concentration, SaOS-2 | 6,200 tested, 77% active | shares compounds with Mdm2 MdmX PPI | SaOS-2 full-length luciferase counterscreen, luminescence | inhibition, % at 8 µM;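 active means mean inhibition at 8 µM reaching about 37%, which flags the compound as non-specific, limit read from the data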;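 further: p53-null SaOS-2 cells with luciferase driven by a doxycycline-inducible promoter; compound on cells about two nights before reading with doxycycline added after day one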
The depositor's hits bear a star; ? = inconclusive; / = no result shown.

SMILES | Mdm2 MdmX PPI | CHOP UPR activ | XBP1 UPR activ | SKKanGAS inh | CSC inhib | Beta cell apopt | Mdm2 MdmX conf | Full FLuc ctr
COc1ccc(N(Cc2cc3ccccc3[nH]c2=O)S(=O)(=O)c2ccc(OC)cc2)cc1 | 35 | -2 | -3 | -1 | 47 | -5 | / | /
CN1C(=O)C(=O)N(CC(=O)Nc2ccccc2OC(F)F)C1=O | 34 | 0 | -4 | / | -10 | -2 | / | /
COc1ccc(C(C[N+](=O)[O-])c2c(-c3ccccc3)cc3ccccn23)c(OC)c1 (stereo unspecified) | 53* | 31 | 8 | 1 | -8 | 7 | 38 | 71*
CC(=O)Nc1cccc(C(=O)OC(C)C(=O)N2CCc3ccccc32)c1 (stereo unspecified) | 6 | 2 | -1 | 0 | -14 | -6 | / | /
CCCc1cc(=O)oc2cc(OCC(=O)NCCc3c[nH]c4ccccc34)ccc12 | 21 | 2 | 0 | 12 | 21 | 35 | / | /
C=CCc1ccccc1OCC(=O)N/N=C/c1ccc(OC(C)=O)cc1OC(C)=O | 52* | -3 | 1 | 14 | 77* | -21 | 51* | 37*
Cc1ccccc1C(=O)NNC(=S)Nc1cccc(C(F)(F)F)c1 | 16 | -1 | -2 | -3 | 6 | 15 | / | /
O=C(NNc1c2ccccc2nc2ccccc12)c1cccc(O)c1 | 19 | 0 | 0 | 9 | 5 | / | / | /
O=C(CN1C(=O)NC2(CCOc3ccccc32)C1=O)N1CCCCC1 (stereo unspecified) | 3 | 4 | 2 | / | -12 | -9 | / | /
NC(=O)[C@@H]1CC2(CC(c3cccc(NC(=O)COc4ccc(Cl)cc4)c3)=NO2)CN1C(=O)COc1ccc(Cl)cc1 (stereo partly specified) | 59* | 7 | 0 | 45 | 30 | 9 | 20 | /
COc1ccc(C2(c3ccc(OC)cc3)NC(=O)N(CC(=O)Nc3cc(C)ccc3OC)C2=O)cc1 | 9 | 3 | -6 | 11 | / | / | / | /
N#CCSc1nc2c(sc(=S)n2Cc2ccco2)c(=O)n1-c1ccc(F)cc1 | 61* | 0 | 1 | 19 | 6 | 9 | 58* | 32
Cc1nnc2c3ccccc3c(-c3ccc(O)cc3)nn12 | 66* | 0 | 1 | 4 | 3 | -6 | 33 | 62*
CCCN(CCC)CCCNC(=S)Nc1ccc2nc(N3CCN(C)CC3)cc(C)c2c1 | 38 | 3 | -1 | -10 | -2 | -2 | / | /
O=C(NCCc1nnc2ccc(SCC(=O)N3CCCC3)nn12)c1ccc(F)cc1 | 19 | -1 | -2 | -1 | -4 | 0 | / | /
COc1ccc(C)cc1NC(=O)CSc1ccc(-c2ccccn2)nn1 | 54* | 1 | -6 | -1 | 57 | 2 | 55* | 52*
CC(C)(C)c1ccc(NC(=O)NC2CCCc3ccccc32)cc1 (stereo unspecified) | 70* | 4 | 2 | -1 | 64 | 21 | 53* | 70*
CCOC(=O)c1ccc(N2CCCCC2)c(NS(=O)(=O)c2ccc(C)cc2)c1 | 59* | 2 | 0 | -16 | 54 | 17 | 46* | 67*
CC(=O)Nc1ccc2oc(-c3ccccc3Br)nc2c1 | -156 | 4 | -1 | -18 | 4 | -4 | / | /
COc1ccc2c(c1)CC/C2=N\OC(=O)c1ccccc1C | 100* | 6 | -3 | 17 | -1 | / | 35 | 22
CN(CC(=O)N1CCOCC1)S(=O)(=O)c1ccc2ccccc2c1 | -2 | 3 | -3 | 7 | -12 | 4 | / | /
Cc1cc2ncn(-c3ncccc3[N+](=O)[O-])c2cc1C | 5 | 0 | 6 | 1 | -27 | -10 | / | /
CCCN1CCN(C(=O)C2CCCN(c3ncnc4c3nc3n4CCCCC3)C2)CC1 (stereo unspecified) | -28 | 0 | -4 | -3 | 8 | -3 | / | /
COc1ccccc1CN(C)C(=O)C(NC(=O)Cc1cccc2ccccc12)C(C)C (stereo unspecified) | 26 | 1 | -6 | -3 | 6 | 2 | / | /
COc1ccc(Br)cc1[C@H]1[C@H]2C=CC[C@@H](C)[C@@H]2C(=O)N1Cc1ccccc1 | 58* | 3 | 0 | 42 | / | / | 37 | /
SMILES | Mdm2 MdmX PPI | CHOP UPR activ | XBP1 UPR activ | SKKanGAS inh | CSC inhib | Beta cell apopt | Mdm2 MdmX conf | Full FLuc ctr
O=C(CCl)N1CCN(S(=O)(=O)Cc2ccccc2)CC1 | 71* | 13 | -8 | / | / | -9 | 25 | /
O=C(Cc1cccs1)NCCSc1c(-c2ccc(Cl)cc2)[nH]c2ccccc12 | 77* | 6 | -2 | 31 | 71 | 37 | 25 | /
CCOC(=O)/C(C#N)=C/c1ccc(OCC(=O)Nc2cc(C)ccc2C)c(OC)c1 | 21 | 1 | -2 | 3 | -5 | -3 | / | /
c1ccc(C2CCC(N3CCN(c4ccccc4)CC3)CC2)cc1 (stereo unspecified) | 16 | -1 | -7 | 1 | 1 | -3 | / | /
O=C(N/N=C1\CC(c2ccccc2)Oc2ccccc21)c1cccnc1 (stereo unspecified) | 52* | -1 | 0 | 7 | 0 | 24 | 31 | /
O=C(NCCC1=CCCCC1)C1CCC(CNc2nc(=S)[nH]c3ccccc23)CC1 (stereo unspecified) | 33 | 3 | 10 | 3 | 4 | 44 | / | /
COc1ccc(-c2ccc(OC)c([C@H]3[C@H]4C=CC[C@@H](C)[C@@H]4C(=O)N3Cc3ccccc3)c2)cc1OC | 58* | 2 | 4 | 30 | 61 | 16 | -10 | /
Cc1ccc(NC(=O)CSc2nc3ccc(Nc4nc(N5CCOCC5)nc(N5CCOCC5)n4)cc3s2)cc1 | 95* | 4 | 78* | / | 56 | 41 | 41* | 26
NC(=O)c1nn(-c2ccccc2)nc1NC(=O)Cn1nnc(-c2ccccc2)n1 | 61* | 3 | 0 | -2 | 1 | -4 | -6 | /
O=C(OCC(=O)c1ccc[nH]1)c1cncc(Br)c1 | 14 | 0 | -1 | / | / | -5 | / | /
CCN(CC)S(=O)(=O)c1ccc(N2CCCC2)c(NC(=O)Cc2cc(OC)c(OC)c(OC)c2)c1 | 7 | 2 | -1 | 0 | -11 | 2 | / | /
Cc1ccc(-n2c(O)c(/C=N/NC(=O)C3COc4ccccc4O3)c3ccccc3c2=O)cc1 (stereo unspecified) | 60* | 0 | 1 | 101* | / | -6 | -2 | /
CCCCc1ccc(NC(=O)CSc2nc(=O)n(CCN(CC)CC)c3c2CCC3)cc1 | 59* | 3 | 1 | 3 | 80* | 8 | 36 | 62*
Cc1cc(C)c2c3c(sc2n1)C(c1cccc(F)c1)C(C#N)=C(N)O3 (stereo unspecified) | 79* | 40 | -2 | 10 | 28 | 24 | 27 | /
